The MIC is the smallest concentration in the dilution series that meets the test's criterion for growth inhibition. By IC50 is commonly meant the concentration at which inhibition is half-maximal. As usually defined, the inhibition is the percentage by which the read-out fell short of the control. Read a low inhibition as little suppression.

≈ marks a conversion by molar mass, not a printed value.

Two compounds from ChEMBL document CHEMBL4219177, “Synthesis and evaluation of the antibacterial activities of aryl substituted dihydrotriazine derivatives” (Bioorg Med Chem Lett, 2018) can be followed below.

Assay [1] relates to Salmonella typhimurium. The experiment in a line: Antibacterial activity against Salmonella typhimurium 2421 after 24 hrs by two-fold serial dilution method. The conditions noted are these: Salmonella enterica, 2421, 24 h. The class given is functional, Salmonella enterica subsp. enterica serovar Typhimurium. The method in brief:
(§1)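 Bacteria grown to mid-log phase in Mueller-Hinton broth, diluted 1000-fold, and inoculated at 10^5 CFU/mL. Compounds were dissolved in DMSO (final ≤0.05%) and two-fold serially diluted. MIC was the lowest concentration giving complete growth inhibition after 24 h at 37 °C, with growth read as absorbance at 650 nm. Each experiment was run three times.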

Assay [2] concerns Staphylococcus aureus. The experiment in a line: Antibacterial activity against Staphylococcus aureus 4220 after 24 hrs by two-fold serial dilution method. The class given is functional. The conditions noted are these: RN4220, 24 h. The method in brief: (§2)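 Broth microdilution MIC. Bacteria were grown to mid-log phase in Mueller-Hinton broth, diluted 1000-fold, and inoculated at 10^5 CFU/mL. Compounds in DMSO (final ≤0.05%) were tested as two-fold serial dilutions from 64 to 0.25. Plates were incubated 24 h at 37 °C and growth read as absorbance at 650 nm. MIC = concentration completely inhibiting growth. Experiments were run three times.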

In assay [3] the test system is Staphylococcus aureus. The experiment in a line: Antibacterial activity against methicillin-resistant Staphylococcus aureus isolate CCARM 3167 after 24 hrs by two-fold serial dilution method. The class given is functional. The conditions noted are these: isolate CCARM 3167, 24 h.
In assay [4] the test system is L02. The assay can be described thus: Cytotoxicity against human L02 cells assessed as growth inhibition after 24 hrs by MTT assay. The settings on record: L02, 24 h. The class given is cell-based.
For assay [5], the system named is Escherichia coli. The assay can be described thus: Antibacterial activity against Escherichia coli 1924 after 24 hrs by two-fold serial dilution method. The conditions noted are these: Escherichia coli, 1924, 24 h. In kind it is functional. The method in brief: as §1
The test system of assay [6] is Streptococcus mutans. The experiment in a line: Antibacterial activity against Streptococcus mutans 3289 after 24 hrs by two-fold serial dilution method. In kind it is functional. The conditions noted are these: Streptococcus mutans, 3289, 24 h.
Assay [7] relates to Candida albicans. The experiment in a line: Antifungal activity against Candida albicans 7535 after 24 hrs by two-fold serial dilution method. The settings on record: Candida albicans, 7535, 24 h. In kind it is functional.
Assay [8] deals with Pseudomonas aeruginosa. The experiment in a line: Antibacterial activity against Pseudomonas aeruginosa 2742 after 24 hrs by two-fold serial dilution method. In kind it is functional. The settings on record: Pseudomonas aeruginosa, 2742, 24 h. The method in brief:
as §1

Assay [9] concerns Staphylococcus aureus. The experiment in a line: Antibacterial activity against quinolone-resistant Staphylococcus aureus isolate CCARM 3505 after 24 hrs by two-fold serial dilution method. The class given is functional. The settings on record: isolate CCARM 3505, 24 h. The method in brief:
as §2

In assay [10] the test system is Escherichia coli. The assay can be described thus: Potency index, ratio of gatifloxacin MIC to compound MIC for Escherichia coli 1924. In kind it is functional.
Assay [11] concerns Escherichia coli. The experiment in a line: Potency index, ratio of moxifloxacin MIC to compound MIC for Escherichia coli 1924. In kind it is functional.
Assay [12] deals with Staphylococcus aureus. The assay can be described thus: Potency index, ratio of gatifloxacin MIC to compound MIC for quinolone-resistant Staphylococcus aureus isolate CCARM 3505. The class given is functional.
Assay [13] has as its system Staphylococcus aureus. The experiment in a line: Potency index, ratio of moxifloxacin MIC to compound MIC for quinolone-resistant Staphylococcus aureus isolate CCARM 3505. The class given is functional.
In assay [14] the target is Dihydrofolate reductase (Staphylococcus aureus) (UniProt P0A017). The experiment in a line: Inhibition of Staphylococcus aureus DHFR at 10 uM after 1.5 hrs by ELISA relative to control. The conditions noted are these: Staphylococcus aureus subsp. aureus RN4220. On the technique in general: ELISA stands for enzyme-linked immunosorbent assay.
Chain of Dihydrofolate reductase (Staphylococcus aureus) (P0A017 2-159 limits assumed): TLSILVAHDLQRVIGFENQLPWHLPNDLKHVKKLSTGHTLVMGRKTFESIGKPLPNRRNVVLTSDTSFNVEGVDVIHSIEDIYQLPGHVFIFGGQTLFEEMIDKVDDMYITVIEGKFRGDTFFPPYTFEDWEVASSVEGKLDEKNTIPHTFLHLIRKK

`CN(C)C1=NC(c2ccc(/C=C/C(=O)c3ccc(Cl)cc3Cl)cc2)N=C(N)N1` (stereo not drawn): the MIC was over 64 mg/L in assay [1]; 19.3 µM (≈ 8.02 µg/mL) in assay [2]; 19.3 µM (≈ 8.02 µg/mL) in [3]; 8 mg/L (≈ 19.2 µM) in assay [5]; 4 mg/L (≈ 9.61 µM) in assay [6]; 8 mg/L (≈ 19.2 µM) in assay [7]. The minimal inhibitory concentration (MIC) in [8] worked out at 64 mg/L (≈ 154 µM); in assay [9] it was 8 mg/L (≈ 19.2 µM). Besides, the half-inhibitory concentration (IC50) in assay [4] was 45.1 µM.
On to `CN(C)C1=NC(c2ccc3cc(OCc4ccc(Cl)cc4Cl)ccc3c2)N=C(N)N1` (stereo not drawn), for which the MIC in assay [1] was found to be 64 mg/L (≈ 145 µM); in assay [2], 1.13 µM (≈ 0.5 µg/mL); in assay [3], 2.27 µM (≈ 1 µg/mL); in [5] it was 0.5 mg/L (≈ 1.13 µM); in assay [6] it was 1 mg/L (≈ 2.26 µM); in assay [7], 1 mg/L (≈ 2.26 µM). The MIC was 64 mg/L (≈ 145 µM) in assay [8] and 0.5 mg/L (≈ 1.13 µM) in [9]. For the same compound, the Ratio in assay [10] turned out to be 4; in [11] it was 4; in assay [12], 16; in assay [13] it was 8. The IC50 in assay [4] is 58.9 µM. For the same compound, in [14], the inhibition is 58%.
